The assay has as its system HeLa. The experiment in a line: Membranolytic activity in human HeLa cells expressing GFP after 5 mins by fluorescence leakage assay. Format: functional, cell-based. In a few lines: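 GFP-expressing HeLa cells (1 × 10^4/well, grown 24 h) were treated with peptides at various concentrations in PBS for 5 min. Supernatant was collected after centrifugation at 1000g and its fluorescence read at 485/535 nm. 1% Triton X-100 defined 100% leakage, and LC50 was calculated from three independent experiments.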
In turn, `CC(C)C[C@H](NC(=O)[C@H](CCCNC(=N)N)NC(=O)[C@H](CC(C)C)NC(=O)[C@H](CC(C)C)NC(=O)[C@H](CCCNC(=N)N)NC(=O)[C@H](CCCNC(=N)N)NC(=O)[C@H](CC(C)C)NC(=O)[C@H](CCCNC(=N)N)NC(=O)[C@H](CC(C)C)NC(=O)[C@H](CC(C)C)NC(=O)[C@H](CCCNC(=N)N)NC(=O)[C@H](CC(C)C)NC(=O)[C@H](CC(C)C)NC(=O)[C@H](CCCNC(=N)N)NC(=O)CNC(=O)CNC(=O)[C@@H](N)Cc1cnc[nH]1)C(N)=O` gave an LC50 of 25.9 µM.

In turn, H-HGGRLLRLLRRLLRLLR-NH2 had an LC50 of 3.9 µM.

As to H-HGGKLLKLLKKLLKLLK-NH2, the LC50 came out at 3.6 µM.

The compound H-HGGKLLKLLKLKKLLKL-NH2 came in with an LC50 of 38.8 µM.

Source of the values: ChEMBL document CHEMBL3826940, “Amphipathicity Determines Different Cytotoxic Mechanisms of Lysine- or Arginine-Rich Cationic Hydrophobic Peptides in Cancer Cells” (J Med Chem, 2016).
